In ChEMBL document CHEMBL4020804, “Minor phenolics from Angelica keiskei and their proliferative effects on Hep3B cells” (Bioorg Med Chem Lett, 2017):

What was measured:
NIH3T3 [1] = assay: Cytoprotective activity against GOX-induced cytotoxicity in mouse NIH/3T3 cells assessed as LDH release at 0.1 uM treated for 5 hrs with 15 mU/ml GOX challenge by spectrophotometric method (reference value: 63.34 +/- 1.85%); assay type: functional
NIH3T3 [2] = assay: Cytoprotective activity against GOX-induced oxidative stress in mouse NIH/3T3 cells assessed as cell survival at 1 uM treated for 5 hrs with 15 mU/ml GOX challenge by MTT assay (reference value: 42.71 +/- 2.10%); assay type: functional; settings: NIH3T3, 5 h, read-out: Survival
Hep 3B2 [3] = assay: Proliferative activity against human Hep3B cells assessed as cell viability after 4 days by cell counting method; assay type: functional, cell-based
Procedure, shortened: (§1)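 Hep3B kept in DMEM/10% FBS, 37°C, 5% CO2, then seeded at 1×10^5 cells/ml in medium containing compound (0.1–100 μM; DMSO-only control) in monolayer. Cells were checked daily by microscope for attachment and morphology, and counted after 4 days, in triplicate, in three independent experiments. Counts are given as % of the 0 μM group.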

NIH3T3 [4] = assay: Cytoprotective activity against GOX-induced cytotoxicity in mouse NIH/3T3 cells assessed as LDH release at 1 uM treated for 5 hrs with 15 mU/ml GOX challenge by spectrophotometric method (reference value: 63.34 +/- 1.85%); assay type: functional
Hep 3B2 [5] = assay: Cytotoxicity against human Hep3B cells assessed as effect on cell attachment at 0.1 to 100 uM measured every day during 4 days incubation period by microscopic method; assay type: cell-based; settings: hep 3b2, 96 h; procedure, shortened: as §1
Hep 3B2 [6] = assay: Cytoprotective activity against GOX-induced oxidative stress in human Hep3B cells assessed as increase in cell survival treated for 5 hrs with 15 mU/ml GOX challenge by MTT assay; assay type: functional, cell-based
Procedure, shortened: (§2)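 Cells plated at 7×10^4 per well; next day exposed for 5 h to compound (0.1–100 μM) with 15 mU/ml glucose oxidase in growth medium. Viability expressed relative to GOX-free cells; α-tocopherol positive control.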

Hep 3B2 [7] = assay: Cytoprotective activity against GOX-induced cytotoxicity in human Hep3B cells assessed as LDH release at 100 uM treated for 5 hrs with 15 mU/ml GOX challenge by spectrophotometric method (reference value: 60.94 +/- 1.18%); assay type: functional
Hep 3B2 [8] = assay: Cytoprotective activity against GOX-induced cytotoxicity in human Hep3B cells assessed as LDH release at 0.1 uM treated for 5 hrs with 15 mU/ml GOX challenge by spectrophotometric method (reference value: 60.94 +/- 1.18%); assay type: functional
NIH3T3 [9] = assay: Cytoprotective activity against GOX-induced oxidative stress in mouse NIH/3T3 cells assessed as cell survival at 0.1 uM treated for 5 hrs with 15 mU/ml GOX challenge by MTT assay (reference value: 42.71 +/- 2.10%); assay type: functional; settings: NIH3T3, 5 h, read-out: Survival
Hep 3B2 [10] = assay: Cytoprotective activity against GOX-induced oxidative stress in human Hep3B cells assessed as cell survival at 10 uM treated for 5 hrs with 15 mU/ml GOX challenge by MTT assay (reference value: 41.51 +/- 1.39%); assay type: functional; settings: read-out: Survival
NIH3T3 [11] = assay: Cytoprotective activity against GOX-induced oxidative stress in mouse NIH/3T3 cells assessed as cell survival at 100 uM treated for 5 hrs with 15 mU/ml GOX challenge by MTT assay (reference value: 42.71 +/- 2.10%); assay type: functional; settings: NIH3T3, 5 h, read-out: Survival
Hep 3B2 [12] = assay: Proliferative activity against human Hep3B cells assessed as cell viability at 0.1 uM after 4 days by cell counting method relative to control; assay type: functional; settings: 96 h, read-out: Activity; procedure, shortened: as §1
Hep 3B2 [13] = assay: Proliferative activity against human Hep3B cells assessed as cell viability at 10 uM after 4 days by cell counting method relative to control; assay type: functional; settings: 96 h, read-out: Activity; procedure, shortened: as §1
NIH3T3 [14] = assay: Cytoprotective activity against GOX-induced oxidative stress in mouse NIH/3T3 cells assessed as increase in cell survival treated for 5 hrs with 15 mU/ml GOX challenge by MTT assay; assay type: functional, cell-based; procedure, shortened: as §2
Hep 3B2 [15] = assay: Cytoprotective activity against GOX-induced oxidative stress in human Hep3B cells assessed as cell survival at 100 uM treated for 5 hrs with 15 mU/ml GOX challenge by MTT assay (reference value: 41.51 +/- 1.39%); assay type: functional; settings: read-out: Survival
Hep 3B2 [16] = assay: Cytoprotective activity against GOX-induced cytotoxicity in human Hep3B cells assessed as LDH release at 1 uM treated for 5 hrs with 15 mU/ml GOX challenge by spectrophotometric method (reference value: 60.94 +/- 1.18%); assay type: functional
NIH3T3 [17] = assay: Cytoprotective activity against GOX-induced cytotoxicity in mouse NIH/3T3 cells assessed as LDH release at 100 uM treated for 5 hrs with 15 mU/ml GOX challenge by spectrophotometric method (reference value: 63.34 +/- 1.85%); assay type: functional
NIH3T3 [18] = assay: Cytoprotective activity against GOX-induced cytotoxicity in mouse NIH/3T3 cells assessed as decrease in LDH release treated for 5 hrs with 15 mU/ml GOX challenge by spectrophotometric method; assay type: functional, cell-based
Hep 3B2 [19] = assay: Cytotoxicity against human Hep3B cells assessed as effect on cell morphology at 0.1 to 100 uM measured every day during 4 days incubation period by microscopic method; assay type: cell-based; settings: hep 3b2, 96 h; procedure, shortened: as §1
Hep 3B2 [20] = assay: Cytoprotective activity against GOX-induced cytotoxicity in human Hep3B cells assessed as decrease in LDH release treated for 5 hrs with 15 mU/ml GOX challenge by spectrophotometric method; assay type: functional, cell-based
Hep 3B2 [21] = assay: Cytoprotective activity against GOX-induced oxidative stress in human Hep3B cells assessed as cell survival at 0.1 uM treated for 5 hrs with 15 mU/ml GOX challenge by MTT assay (reference value: 41.51 +/- 1.39%); assay type: functional; settings: read-out: Survival
Hep 3B2 [22] = assay: Proliferative activity against human Hep3B cells assessed as cell viability at 100 uM after 4 days by cell counting method relative to control; assay type: functional; settings: 96 h, read-out: Activity; procedure, shortened: as §1
Hep 3B2 [23] = assay: Cytoprotective activity against GOX-induced oxidative stress in human Hep3B cells assessed as cell survival at 1 uM treated for 5 hrs with 15 mU/ml GOX challenge by MTT assay (reference value: 41.51 +/- 1.39%); assay type: functional; settings: read-out: Survival
NIH3T3 [24] = assay: Cytoprotective activity against GOX-induced cytotoxicity in mouse NIH/3T3 cells assessed as LDH release at 10 uM treated for 5 hrs with 15 mU/ml GOX challenge by spectrophotometric method (reference value: 63.34 +/- 1.85%); assay type: functional
NIH3T3 [25] = assay: Cytoprotective activity against GOX-induced oxidative stress in mouse NIH/3T3 cells assessed as cell survival at 10 uM treated for 5 hrs with 15 mU/ml GOX challenge by MTT assay (reference value: 42.71 +/- 2.10%); assay type: functional; settings: NIH3T3, 5 h, read-out: Survival
Hep 3B2 [26] = assay: Proliferative activity against human Hep3B cells assessed as cell viability at 1 uM after 4 days by cell counting method relative to control; assay type: functional; settings: 96 h, read-out: Activity; procedure, shortened: as §1
Hep 3B2 [27] = assay: Cytoprotective activity against GOX-induced cytotoxicity in human Hep3B cells assessed as LDH release at 10 uM treated for 5 hrs with 15 mU/ml GOX challenge by spectrophotometric method (reference value: 60.94 +/- 1.18%); assay type: functional

Compound	Activity (NIH3T3 [1])	viability at 1 µM (NIH3T3 [2])	Activity (Hep 3B2 [3])	Activity (NIH3T3 [4])	Activity (Hep 3B2 [5])	Activity (Hep 3B2 [6])	Activity (Hep 3B2 [7])	Activity (Hep 3B2 [8])	viability at 0.1 µM (NIH3T3 [9])	viability at 10 µM (Hep 3B2 [10])	viability at 100 µM (NIH3T3 [11])	viability at 0.1 µM (Hep 3B2 [12])	viability at 10 µM (Hep 3B2 [13])	Activity (NIH3T3 [14])	viability at 100 µM (Hep 3B2 [15])	Activity (Hep 3B2 [16])	Activity (NIH3T3 [17])	Activity (NIH3T3 [18])	Activity (Hep 3B2 [19])	Activity (Hep 3B2 [20])	further results
CC(C)=CCCC(C)(O)C1Cc2c(O)ccc(C(=O)/C=C/c3ccc(O)cc3)c2O1 (stereo not drawn)	27.7%	44.4%	Dose-dependent effect	21.87%	Non-Toxic	Dose-dependent effect	8.14%	25.13%	43.5%	62.1%	77.8%	100%	104%	Dose-dependent effect	76%	19.53%	12.35%	Dose-dependent effect	Non-Toxic	Dose-dependent effect	viability at 0.1 µM (Hep 3B2 [21]): 42.9%; viability at 100 µM (Hep 3B2 [22]): 113%; viability at 1 µM (Hep 3B2 [23]): 49%; Activity (NIH3T3 [24]): 15%; viability at 10 µM (NIH3T3 [25]): 57.5%; viability at 1 µM (Hep 3B2 [26]): 102%; Activity (Hep 3B2 [27]): 19.08%
O=C1CC(c2ccc(O)cc2)Oc2cc(O)ccc21 (racemic)	18.42%	88.4%	Dose-dependent effect	7.85%	Non-Toxic	Dose-dependent effect	3.82%	11.57%	74.1%	98.8%	126%	100%	112%	Dose-dependent effect	112%	6.83%	2.63%	Dose-dependent effect	Non-Toxic	Dose-dependent effect	viability at 0.1 µM (Hep 3B2 [21]): 70.7%; viability at 100 µM (Hep 3B2 [22]): 135%; viability at 1 µM (Hep 3B2 [23]): 88.4%; Activity (NIH3T3 [24]): 5.51%; viability at 10 µM (NIH3T3 [25]): 111%; viability at 1 µM (Hep 3B2 [26]): 104%; Activity (Hep 3B2 [27]): 4.93%
O=C(/C=C/c1ccc(O)cc1)c1ccc(O)cc1O [ISOLIQUIRITIGENIN]	44.26%	59.2%	Dose-dependent effect	26.03%	Non-Toxic	Dose-dependent effect	10.1%	27.14%	44.8%	66.2%	82.9%	101%	109%	Dose-dependent effect	75.3%	24.29%	8.85%	Dose-dependent effect	Non-Toxic	Dose-dependent effect	viability at 0.1 µM (Hep 3B2 [21]): 41.9%; viability at 100 µM (Hep 3B2 [22]): 126%; viability at 1 µM (Hep 3B2 [23]): 62.9%; Activity (NIH3T3 [24]): 22.67%; viability at 10 µM (NIH3T3 [25]): 71.9%; viability at 1 µM (Hep 3B2 [26]): 103%; Activity (Hep 3B2 [27]): 21.06%
C=C(C)[C@H]1CC[C@](C)([C@@H](O)Cc2c(O)ccc(C(=O)/C=C/c3ccc(O)cc3)c2O)O1 (racemic)	28.31%	61.4%	Dose-dependent effect	20.91%	Non-Toxic	Dose-dependent effect	6.99%	26.09%	44.9%	65.4%	81.8%	100%	102%	Dose-dependent effect	76.8%	20.91%	6.22%	Dose-dependent effect	Non-Toxic	Dose-dependent effect	viability at 0.1 µM (Hep 3B2 [21]): 45.2%; viability at 100 µM (Hep 3B2 [22]): 116%; viability at 1 µM (Hep 3B2 [23]): 60.5%; Activity (NIH3T3 [24]): 15.76%; viability at 10 µM (NIH3T3 [25]): 66.4%; viability at 1 µM (Hep 3B2 [26]): 101%; Activity (Hep 3B2 [27]): 14.03%
